Measurements of several laboratories.
Compare with care: the assays were run in different laboratories.
Observed: cell growth or viability

| Compound | cell line | method | tested at | time | endpoint | value |
| --- | --- | --- | --- | --- | --- | --- |
| CC/C(=C(\c1ccccc1)c1ccc(OCCN(C)C)cc1)c1ccccc1 | CAPAN-1 | ATP luminescence | – | 72 h | EC90 | 28400 nM |
| CN1CCN(C(=O)[C@H](CCCN[C@@H]2C[C@H]2c2ccc(F)cc2)NC(=O)c2ccc(-n3ccnn3)cc2)CC1 | TF-1a | resazurin | – | 96 h | EC50 | 31.1 nM |
| CC(=O)Nc1cccc(-n2c(=O)n(C3CC3)c(=O)c3c(Nc4ccc(I)cc4F)n(C)c(=O)c(C)c32)c1 | SW-620 | resazurin | 6.25 nM | 72 h | viability | 38.8% |
| C[C@]12CC[C@@H]3c4ccc(O)cc4CC[C@H]3[C@@H]1CC[C@@H]2O | CAPAN-1 | ATP luminescence | – | 72 h | EC90 | 213000 nM |
| COc1ccc(-c2c(-c3ccc(C#N)c(F)c3)nc(N3CCC(N)CC3)n(C)c2=O)cc1F | TF-1a | resazurin | – | 96 h | EC50 | 7.87 nM |
| Cc1nc(NC(=O)N2CCC[C@H]2C(N)=O)sc1-c1ccnc(C(C)(C)C(F)(F)F)c1 | HCC1954 | – | – | 5 days | EC50 | 1130 nM |
| Nc1ccn([C@@H]2O[C@H](CO)[C@@H](O)[C@@H]2O)c(=O)n1 | FaDu | CCK-8 | 40 nM | 96 h | inhibition | 50% |
| C[C@H](Nc1ccc2c(c1)OCCn1cc(N3C(=O)OC[C@H]3C(F)F)nc1-2)C(N)=O | HCC1954 | – | – | 5 days | EC50 | 108 nM |
| COc1cc(Nc2nccc(-c3cnn4nc(OC)ccc34)n2)cc(C(F)(F)F)c1 | SJSA-1 | ATP luminescence | – | – | IC50 | 510 nM |
| COc1cccc2c1C(=O)c1c(O)c3c(c(O)c1C2=O)C[C@@](O)(C(=O)CO)C[C@@H]3O[C@H]1C[C@H](N)[C@H](O)[C@H](C)O1 | SUM159 | MTT | – | 48 h | IC90 | > 20000 nM |
| N[C@H]1CC[C@H](N[C@@H]2C[C@H]2c2ccccc2)CC1 | TF-1a | resazurin | – | 96 h | EC50 | 0.09 nM |
| CC(C)C[C@H](NC(=O)[C@H](Cc1ccccc1)NC(=O)c1cnccn1)B(O)O | NCI-H441 | ATP luminescence | – | – | IC50 | 9 nM |
